In ChEMBL document CHEMBL4321800, “Synthesis, Identification, and Structure-Activity Relationship Analysis of GATA4 and NKX2-5 Protein-Protein Interaction Modulators” (J Med Chem, 2019) one finds Activity data, which are given here for 16 molecules.

Calls of active or inactive are those of the source. The rule behind the calls is not given here.

Holding throughout (format): cell-based
The target in data set [1] is Transcription factor GATA-4 (Mus musculus) (UniProt Q08369). Kind of data set: Modulation of mouse GATA4 expressed in Chlorocebus aethiops COS1 cells harboring NP-112 reporter gene assessed as BNP promoter-driven transcriptional activity at 10 uM after 24 hrs by luciferase reporter gene assay relative to control. In short, it runs like this:
(§1)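 GATA reporter assay: COS-1 cells (14 000/well, overnight) transfected 6 h serum/antibiotic-free with NP-112 reporter (tandem GATA sites plus rat BNP minimal promoter, 100 ng/well) and pMT2-GATA4 (25 ng/well), Fugene 6 1:3. Treated 24 h with compound or 0.1% DMSO. Luminescence read; triplicates, Grubbs outliers removed, % of control.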
(Reporter assays use an easily measured gene product as a stand-in for the process of interest.)

For data set [2], the target named is Homeobox protein Nkx-2.5 (Mus musculus) (UniProt P42582). The data set is described as follows: Inhibition of mouse NKX2-5 expressed in Chlorocebus aethiops COS1 cells harboring 3xHA reporter gene assessed as protein-induced transcriptional activity at 10 uM after 24 hrs by luciferase reporter gene assay relative to control. The arrangement: scale not given: the % may be the effect or the level left. In short, it runs like this: (§2)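 COS-1 cells seeded 14 000/well and grown overnight. Transfection for 6 h in serum- and antibiotic-free medium with pGL3-3xHA reporter (100 ng/well) and pMT2-NKX2-5 (25 ng/well), Fugene 6 1:3. Compound or 0.1% DMSO vehicle for 24 h, then luciferase luminescence. Triplicate wells with Grubbs outlier removal, % of control.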

The target in data set [3] is T1, GATA4/NKX2-5 (Rattus norvegicus) (UniProt P46152+O35767). The data set is described as follows: Modulation of GATA4/NKX2-5 protein-protein interaction in neonatal Wistar rat cardiomyocytes harboring -534/+4 bp rat BNP proximal promoter assessed as increase in BNP-promoter driven activity at 10 to 30 preincubated for 1 hr followed by hypertrophic agonist endothelin-1 and measured after 24 hrs by luminescence method. An outline of the steps:
(§3)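 Neonatal ventricular myocytes from 2–3-day-old Wistar rats, 50 000/well, cultured 18–20 h in DMEM/F12 with 10% FBS. Transfected 24 h in serum-free CSFM with pGL3-BNP (−534/+4 promoter, 100 ng/well), Fugene 6 1:3. Compound or 0.1% DMSO added in CSFM, endothelin-1 1 h later, luminescence after 24 h. Mean + SD, n = 3; ANOVA with Tukey or Games–Howell.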

For data set [4], the system named is COS-1. The data set is described as follows: Cytotoxicity against Chlorocebus aethiops COS1 cells assessed as reduction in cell viability at 10 uM after 24 hrs by MTT assay relative to control. Particulars: cos-1, 24 h. In short, it runs like this:
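COS-1 cells plated 10 000/well, exposed next day for 24 h (range 1–30 μM). Incubated with 0.5 mg/mL MTT for 2 h at 37 °C, formazan dissolved in DMSO, A550 minus A650 background. Means of 2–3 independent experiments with triplicate wells, % of vehicle-treated cells; toxic if viability fell >10% at 10 μM.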
(In general: Tetrazolium dyes change colour on reduction, which living cells bring about.)

The test system of data set [5] is COS-1. The data set is described as follows: Induction of necrosis in Chlorocebus aethiops COS1 cells assessed as LDH release at 1 to 30 uM after 24 hrs by LDH assay relative to control. Particulars: cos-1, 24 h. An outline of the steps:
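COS-1 cells in DMEM with 10% FBS at 37 °C, 5% CO₂, plated 10 000/well and exposed next day to 1–30 μM for 24 h. Medium samples mixed with NAD, iodonitrotetrazolium, lactate and phenazine methosulfate in 0.2 M Tris-HCl pH 8.2, 30 min at room temperature. Stopped with acetic acid, A490 read and normalized to maximal and spontaneous release.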
(In general: LDH leaks from cells whose membrane has failed.)

Data set [6] deals with T2, GATA4/NKX2-5 (Mus musculus) (UniProt Q08369+P42582). The data set is described as follows: Inhibition of mouse GATA4/mouse NKX2-5 protein-protein interaction expressed in Chlorocebus aethiops COS1 cells harboring 3xHA reporter gene assessed as transcriptional synergy at 10 uM after 24 hrs by luciferase reporter gene assay relative to control. The arrangement: scale not given: the % may be the effect or the level left. In short, it runs like this: (§4)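 COS-1 cells seeded 14 000/well, grown overnight, then transfected for 6 h in serum- and antibiotic-free medium with pGL3-3xHA reporter (three NKX2-5 sites, 100 ng/well) plus pMT2-GATA4 and pMT2-NKX2-5 (total 50 ng/well), Fugene 6 at 1:3 DNA/reagent. Compound or 0.1% DMSO vehicle for 24 h, then luminescence read. Triplicates, Grubbs outliers removed, expressed as % of control.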

For data set [7], the target named is T1, GATA4/NKX2-5 (Rattus norvegicus). The data set is described as follows: Modulation of GATA4/NKX2-5 protein-protein interaction in neonatal Wistar rat cardiomyocytes harboring -534/+4 bp rat BNP proximal promoter assessed as reduction in BNP-promoter driven activity at 10 to 30 preincubated for 1 hr followed by hypertrophic agonist endothelin-1 and measured after 24 hrs by luminescence method. An outline of the steps: as §3

Data set [8] concerns the target Transcription factor GATA-4 (Mus musculus) (UniProt Q08369). The data set is described as follows: Inhibition of mouse GATA4 expressed in Chlorocebus aethiops COS1 cells harboring NP-112 reporter gene assessed as BNP promoter-driven transcriptional activity at 10 uM after 24 hrs by luciferase reporter gene assay relative to control. The arrangement: scale not given: the % may be the effect or the level left. In short, it runs like this: as §1

Data set [9] deals with T1, GATA4/NKX2-5 (Rattus norvegicus). Kind of data set: Modulation of GATA4/NKX2-5 protein-protein interaction in neonatal Wistar rat cardiomyocytes harboring -534/+4 bp rat BNP proximal promoter assessed as reduction in hypertrophic response at 30 preincubated for 1 hr followed by hypertrophic agonist endothelin-1 and measured after 24 hrs by luminescence method. In short, it runs like this: as §3

In data set [10] the target is T2, GATA4/NKX2-5 (Mus musculus). Kind of data set: Modulation of mouse GATA4/mouse NKX2-5 protein-protein interaction expressed in Chlorocebus aethiops COS1 cells harboring 3xHA reporter gene assessed as transcriptional synergy at 10 uM after 24 hrs by luciferase reporter gene assay relative to control. An outline of the steps:
as §4

The target in data set [11] is Homeobox protein Nkx-2.5 (Mus musculus) (UniProt P42582). Kind of data set: Modulation of mouse NKX2-5 expressed in Chlorocebus aethiops COS1 cells harboring 3xHA reporter gene assessed as protein-induced transcriptional activity at 10 uM after 24 hrs by luciferase reporter gene assay relative to control. An outline of the steps: as §2
Data set [12] deals with COS-1. Kind of data set: Cytotoxicity against Chlorocebus aethiops COS1 cells assessed as reduction in cell viability at 10 uM after 24 hrs by CellTiter-Glo Luminescent Cell Viability assay relative to control. Conditions: cos-1, 24 h. An outline of the steps: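 Intracellular ATP read-out (CellTiter-Glo) in COS-1 cells plated and treated as for MTT, 24 h exposure, doxorubicin as positive control. Plates equilibrated 30 min at room temperature, washed with PBS, reagent added, mixed 2 min, 15 min at room temperature, then luminescence. Mean + SEM of three independent experiments, % of vehicle-treated cells.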

The target in data set [13] is Homeobox protein Nkx-2.5 (Mus musculus) (UniProt P42582). The data set is described as follows: Enhancement of mouse NKX2-5 expressed in Chlorocebus aethiops COS1 cells harboring 3xHA reporter gene assessed as protein-induced transcriptional activity at 10 uM after 24 hrs by luciferase reporter gene assay relative to control. In short, it runs like this: as §2
Data set [14] has as its target Transcription factor GATA-4 (Mus musculus) (UniProt Q08369). The data set is described as follows: Enhancement of mouse GATA4 expressed in Chlorocebus aethiops COS1 cells harboring NP-112 reporter gene assessed as BNP promoter-driven transcriptional activity at 10 uM after 24 hrs by luciferase reporter gene assay relative to control. An outline of the steps: as §1

Data set [15] concerns the target T2, GATA4/NKX2-5 (Mus musculus). Kind of data set: Enhancement of mouse GATA4/mouse NKX2-5 protein-protein interaction expressed in Chlorocebus aethiops COS1 cells harboring 3xHA reporter gene assessed as transcriptional synergy at 10 uM after 24 hrs by luciferase reporter gene assay relative to control. In short, it runs like this: as §4

Transcription factor GATA-4 (Mus musculus), sequence (Q08369 whole entry): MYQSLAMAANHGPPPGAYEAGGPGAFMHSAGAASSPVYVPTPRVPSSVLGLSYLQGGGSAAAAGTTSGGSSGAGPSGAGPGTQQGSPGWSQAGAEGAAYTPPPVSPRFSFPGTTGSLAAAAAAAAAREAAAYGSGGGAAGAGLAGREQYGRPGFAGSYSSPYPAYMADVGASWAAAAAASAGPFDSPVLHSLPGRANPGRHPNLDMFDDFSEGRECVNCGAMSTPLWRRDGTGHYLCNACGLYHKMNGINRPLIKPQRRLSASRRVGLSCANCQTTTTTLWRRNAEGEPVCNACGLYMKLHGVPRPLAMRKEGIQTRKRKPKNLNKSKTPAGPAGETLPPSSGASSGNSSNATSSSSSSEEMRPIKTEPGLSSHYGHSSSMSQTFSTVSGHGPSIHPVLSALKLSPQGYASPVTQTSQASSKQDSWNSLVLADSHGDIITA
Homeobox protein Nkx-2.5 (Mus musculus), sequence (P42582 whole entry): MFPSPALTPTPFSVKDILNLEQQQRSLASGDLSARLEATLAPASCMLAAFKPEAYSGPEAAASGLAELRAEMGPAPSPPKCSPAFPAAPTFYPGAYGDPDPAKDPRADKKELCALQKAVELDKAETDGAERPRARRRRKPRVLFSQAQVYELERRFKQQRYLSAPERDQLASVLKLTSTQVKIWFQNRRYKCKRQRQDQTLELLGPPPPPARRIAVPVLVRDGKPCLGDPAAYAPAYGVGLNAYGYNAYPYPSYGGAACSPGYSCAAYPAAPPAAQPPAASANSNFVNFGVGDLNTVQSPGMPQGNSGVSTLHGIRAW

Consider `CCN(CC)c1ccc(NC(=O)c2c(C)noc2-c2snnc2C)cc1`, for which the Activity in [1] was 68%; in data set [2], 21%; in the data set with COS-1 [4] it was above 10%; in the data set on COS-1 [5] it was below 8%; in data set [6], 24%. Further, in [3], the result was Active.
For `CCN(c1ccc(NC(=O)c2cnsc2)cc1)C(C)C`, the result in data set [7] and in data set [9] was Active. Besides, the Activity stood at 11% in data set [2], 20% in [8] and 12% in data set [6].
With `CCN(CC)c1ccc(NC(=O)c2cc(C)oc2-c2ccccc2)cc1`, the Activity was 49% in data set [1]; 35% in data set [10]; above 10% with COS-1 [4]; below 8% with COS-1 [5]; 37% in [11].
Turning to `CC(=O)N(Cc1ccc(N(C)C)cc1)c1c(-c2ccccc2)noc1C`, the Activity in [8] was 47%; in the data set with COS-1 [4], above 10%; in the data set on COS-1 [5], below 8%; in data set [6] it was 28%.
Turning to `Cc1onc(-c2ccccc2)c1COc1ccc(C(=O)OCCC#N)cc1`, the Activity is above 10% with COS-1 [12]; 29% in [2]; 41% in data set [8]; above 10% in the data set on COS-1 [4]; below 8% with COS-1 [5]; 26% in data set [6].
Take `CCN(CC)c1ccc(NC(=O)c2c(-c3cccc([N+](=O)[O-])c3)noc2C)cc1`: the Activity in data set [10] was 65%; in the data set with COS-1 [4], “Non-Toxic”; in the data set with COS-1 [5], below 8%.
Regarding `COc1ccc(-c2cc(NC(=O)c3ccc(C(C)(C)C)cc3)n[nH]2)cc1`, the values for the Activity entry (in the data set with COS-1 [12]; in data set [8]; with COS-1 [5]) were “Non-Toxic”, 40% and below 8%, respectively.
For the molecule `CCN(CC)c1ccc(NC(=O)c2c(C)noc2-c2ccccc2)cc1`, the Activity in data set [2] was 29%; in the data set on COS-1 [4] it was above 10%; in the data set with COS-1 [5] it was below 8%; in data set [6], 29%.
Consider `CCN(CC)c1ccc(NC(=O)c2cnsc2)cc1`, for which the Activity in [1] is 48%; with COS-1 [12] it was “Non-Toxic”; in data set [2], 16%; in the data set on COS-1 [5], below 8%; in data set [6] it was 27%.
Turning to `Cc1onc(-c2ccccc2)c1C(=O)N(C1=NC(C)CS1)c1ccc(Cl)cc1` (configuration not stated), the Activity result with COS-1 [12] was “Non-Toxic”; in [13], 110%; in the data set on COS-1 [5], below 8%; in [14] it was 220%; in data set [15], 170%. For the same molecule, in data set [3], the outcome was Active.
With `CCN(CC)c1ccc(NC(=O)c2c(-c3ccccc3)noc2C)cc1`, the Activity was 62% in data set [1]; above 10% in the data set on COS-1 [12]; 50% in [10]; below 8% with COS-1 [5]; 49% in data set [11].
As for `CCN(CC)c1ccc(NC(=O)c2cnc3ncccn23)cc1`, the Activity is 120% in data set [13], below 8% in the data set with COS-1 [5], 130% in data set [14] and 140% in data set [15].
With `CCN(CC)c1ccc(NC(=O)c2csc(C)c2-c2ccccc2)cc1`, the Activity in data set [1] was 58%; in data set [10], 33%; with COS-1 [4], “Non-Toxic”; with COS-1 [5], below 8%; in data set [11], 39%.
As to `CCC(=O)N(Cc1ccc(N(CC)CC)cc1)c1c(-c2ccccc2)noc1C`, the Activity was above 10% with COS-1 [12]; 34% in [2]; 43% in data set [8]; above 10% in the data set on COS-1 [4]; below 8% in the data set on COS-1 [5]; 22% in data set [6].
Consider `CCN(c1ccc(NC(=O)c2c(C)noc2-c2ccccc2)cc1)C(C)C`, for which the Activity is 31% in [2]; 41% in [8]; above 10% in the data set with COS-1 [4]; below 8% in the data set on COS-1 [5]; 25% in data set [6].
As for `CC(=O)COC(=O)c1ccc(OCc2c(-c3ccccc3)noc2C)cc1`, the Activity in data set [10] is 37%; in data set [8], 44%; in the data set with COS-1 [4], above 10%; in the data set with COS-1 [5], below 8%; in data set [11], 41%.
